Published values from different studies.
Protocols differ between the studies behind these lines. pIC50: −log10 of the molar value.
Target: Acetylcholinesterase (ache, Electrophorus electricus, UniProt O42275)
Observed: enzyme activity
Mode: inhibitor
Method: Ellman

Structure (SMILES) | pIC50
COc1ccc(-c2nnc(-c3ccc(OCc4cn(Cc5ccc(Cl)cc5)nn4)cc3)o2)cc1 | < 4.00
CCOc1ccc(/C=C/C(=O)N2CCCC(NC(=O)OC(C)(C)C)C2)cc1OC (stereo not shown) | 4.45
CCN(C)C(=O)Oc1ccc(CCC(=O)N2CCC(CCCc3ccccc3)CC2)cc1OC | 4.82
CC(C)(C)OC(=O)NC1CCCN(C(=O)/C=C/c2ccc(Br)cc2)C1 (stereo not shown) | < 4.30
Fc1ccc(-c2nnc(-c3ccc(OCc4cn(Cc5ccccc5)nn4)cc3)o2)cc1 | < 4.00
CCN(C)C(=O)Oc1ccc(CCC(=O)N2CCC(Cc3ccccc3)CC2)cc1 | 5.21
Clc1ccc(Cn2cc(COc3ccc(-c4nnc(-c5ccccc5)o4)cc3)nn2)cc1 | < 4.00
CCN(C)C(=O)Oc1ccc(CCC(=O)N2CCN(Cc3ccccc3)CC2)cc1 | 5.11
COc1ccc(-c2nnc(-c3ccc(OCc4cn(Cc5ccccc5)nn4)cc3)o2)cc1 | < 4.00
CCN(C)C(=O)Oc1ccc(CCC(=O)N2CCC(Cc3ccccc3)CC2)cc1OC | 5.04
O=[N+]([O-])c1ccc(-c2nnc(-c3ccc(OCc4cn(Cc5ccc(Br)cc5)nn4)cc3)o2)cc1 | < 4.00
COc1ccc(-c2csc(N/N=C(/C=C/c3c(Cl)cccc3Cl)C(=O)O)n2)cc1 | 6.30
Cc1ccc(/C=C/C(=O)N2CCCC(NC(=O)OC(C)(C)C)C2)cc1 (stereo not shown) | < 4.30
Fc1ccc(-c2nnc(-c3ccc(OCc4cn(Cc5ccc(Br)cc5)nn4)cc3)o2)cc1 | < 4.00
CN(C)C(=O)Oc1ccc(/C=C/C(=O)NC2CCN(Cc3ccccc3)CC2)cc1 | 5.23
O=[N+]([O-])c1ccc(-c2nnc(-c3ccc(OCc4cn(Cc5ccc(Cl)cc5)nn4)cc3)o2)cc1 | < 4.00
O=C(O)C(/C=C/c1c(Cl)cccc1Cl)=N\Nc1nc(-c2ccc(Cl)cc2)cs1 | 7.04
COc1cccc(/C=C/C(=O)N2CCCC(NC(=O)OC(C)(C)C)C2)c1 (stereo not shown) | < 4.30
CCN(C)C(=O)Oc1ccc(/C=C/C(=O)NC2CCN(Cc3ccccc3)CC2)cc1 | 5.74
COc1ccccc1/C=C/C(=O)N1CCCC(NC(=O)OC(C)(C)C)C1 (stereo not shown) | < 4.30
CCN(CC)C(=O)Oc1ccc(/C=C/C(=O)NC2CCN(Cc3ccccc3)CC2)cc1 | 5.35
COc1ccc(OC)c(/C=C/C(=O)N2CCCC(NC(=O)OC(C)(C)C)C2)c1 (stereo not shown) | 4.38
CCN(C)C(=O)Oc1ccc(CCC(=O)N(CC)CC)cc1OC | 4.71
CCOc1ccc(/C=C/C(=O)N2CCCC(NC(=O)OC(C)(C)C)C2)cc1 (stereo not shown) | < 4.30
COc1ccc(-c2nnc(-c3ccc(OCc4cn(Cc5ccc(F)cc5)nn4)cc3)o2)cc1 | < 4.00
